Rows were chosen to be rich in hits. Some 5.8% of all compounds tested hit in one or more screens of this group.
14-3-3 Bad inh: disrupts binding of bovine 14-3-3 zeta to phospho-Bad peptide; actives 0.71% (n = 220,000); inhibition, % at 21.7 µM; TR-FRET 14-3-3zeta/Dy647-pBad peptide displacement, 1 h;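 active means inhibition above about 70%, limit read from the data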;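 further: 0% = full 14-3-3 plus peptide FRET controls and 100% = background without 14-3-3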
Cl transport mod: modulators of human KCC2 chloride dependent transport; KCC2 cells, thallium flux FluoZin-2 fluorescence; B-score of Tl+ flux slope (higher = more flux/activation; lower = inhibition) at 10 µM; actives 2.2% (n = 190,000); AID 1456;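 active means thallium flux slope and its plate-corrected score both differing from the plate sample mean at a set confidence after two filtering rounds, in either direction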;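 further: slope of fluorescence scaled to starting intensity during 10 to 20 s after thallium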
Target sequence (Q9H2X9 whole entry, looked up): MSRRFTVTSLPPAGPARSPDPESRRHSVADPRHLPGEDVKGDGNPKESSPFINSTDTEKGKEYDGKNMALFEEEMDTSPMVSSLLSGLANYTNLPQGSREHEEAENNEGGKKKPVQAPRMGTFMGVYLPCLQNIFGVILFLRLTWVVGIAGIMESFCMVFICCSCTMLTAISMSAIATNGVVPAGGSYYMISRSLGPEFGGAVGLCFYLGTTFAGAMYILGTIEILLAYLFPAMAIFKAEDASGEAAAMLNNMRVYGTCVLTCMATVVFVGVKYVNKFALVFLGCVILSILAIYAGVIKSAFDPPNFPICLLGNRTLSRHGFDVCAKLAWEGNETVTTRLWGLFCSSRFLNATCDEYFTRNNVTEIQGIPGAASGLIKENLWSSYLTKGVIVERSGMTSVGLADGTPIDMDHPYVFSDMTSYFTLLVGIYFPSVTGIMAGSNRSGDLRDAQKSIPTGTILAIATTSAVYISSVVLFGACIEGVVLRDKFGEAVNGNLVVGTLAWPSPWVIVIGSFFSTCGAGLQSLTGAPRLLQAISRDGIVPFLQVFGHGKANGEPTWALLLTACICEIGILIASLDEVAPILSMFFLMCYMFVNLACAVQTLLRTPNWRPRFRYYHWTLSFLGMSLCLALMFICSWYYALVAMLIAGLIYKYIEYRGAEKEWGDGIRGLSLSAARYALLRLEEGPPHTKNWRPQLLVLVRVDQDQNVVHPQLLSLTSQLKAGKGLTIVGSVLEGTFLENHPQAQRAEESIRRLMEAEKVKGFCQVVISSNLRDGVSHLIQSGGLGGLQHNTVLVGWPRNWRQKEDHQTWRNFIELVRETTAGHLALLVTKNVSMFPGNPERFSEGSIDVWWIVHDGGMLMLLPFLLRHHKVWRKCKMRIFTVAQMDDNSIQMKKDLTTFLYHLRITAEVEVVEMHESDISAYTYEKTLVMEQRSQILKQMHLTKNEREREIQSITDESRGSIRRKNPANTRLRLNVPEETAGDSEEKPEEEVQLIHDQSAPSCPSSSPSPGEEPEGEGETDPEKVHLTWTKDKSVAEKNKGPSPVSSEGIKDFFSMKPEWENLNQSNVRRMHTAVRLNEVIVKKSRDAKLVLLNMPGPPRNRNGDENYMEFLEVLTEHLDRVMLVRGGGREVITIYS
p47phox inh: p47phox (human) inhibition. P14598. p47phox/p22phox peptide binding, fluorescence polarization, 2 h. inhibition, % at 24.7 µM. actives 0.53% (n = 220,000). AID 1274;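 active means inhibition above about 30%, limit read from the data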;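 further: 0% = p47phox with labelled peptide and 100% = labelled peptide alone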
WT yeast gro inh: growth inhibition of WT yeast, mitochondrial fusion screen | mitochondrial fusion phenotypic screen, WT strain | inhibition, % at 10 µM | actives 2.1% (n = 190,000); in the data active means inhibition above about 58%; tested in S. cerevisiae
RBBP9 inh: blocks human serine hydrolase RBBP9. O75884. actives 0.2% (n = 220,000). inhibition, % at 7.94 µM. recombinant RBBP9, FP-Rh probe fluorescence polarization;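 active means inhibition above the campaign mean of all tested compounds plus 3 SD, cut at about 14% in these data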;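 further: plate controls were DMSO wells with RBBP9 for no effect and wells lacking RBBP9 protein for full effect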
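Test system: recombinant human RBBP9; Timing: 30 min then 45 min, 25 °C; Detection: fluorescence polarization; Control set: RBBP9 with DMSO as uninhibited control, no-protein wells as full inhibition; Compound dosing: one concentration, 7.94 µM nominal, 0.794% DMSO; Probe or stimulus: FP-Rh activity-based probe, 375 nM before mixing.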
ROMK primary: modulates human ROMK potassium channel activity | P48048 | Tet-inducible ROMK, thallium flux fluorescence; actives lie on both sides | B-score at 10 µM | actives 2% (n = 130,000) | AID 1918;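 active means signal ratio slope over the read window, or its plate-corrected B-score, at least 3 SD from the plate mean, either direction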;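 further: B-score of the F/F0 ratio slope over 7 to 12 s after thallium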
ROMK retest: human ROMK channel modulation, retest confirmation. shares compounds with ROMK primary. ROMK thallium flux, fluorescence ratio; stronger effect = lower value. normalized thallium flux (F/F0 slope) at 10 µM. actives 54% (n = 3,000);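 active means Flux at 10 µM at least 3 SD below or above vehicle control mean in one or both replicates; inconclusive means no clear call, values can overlap the other calls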
Numbers without * were called inactive; i = inactive; ? = inconclusive; · = not tested or not shown.

SMILES	14-3-3 Bad inh	Cl transport mod	p47phox inh	WT yeast gro inh	RBBP9 inh	ROMK primary	ROMK retest
Oc1c(CN2CCCCC2)cc(COCc2ccccc2)c2cccnc12	-11	·	-18	1	3	-4.5*	0.07
O=C(c1cccc2ccccc12)N1CCN(CC2CC=CCC2)CC1 (stereo not drawn)	65	·	14	8	-2	-2.6*	0.059*
O=C(CNc1cc(S(=O)(=O)N2CCCC2)ccc1OCC(F)(F)F)Nc1ccc(SC(F)F)cc1	0	0.3	-21	-2	-9	-2.2	·
COc1ccc(C(=O)NNC(=O)c2ccc(C(C)(C)C)cc2)cc1	-20	-1.3	-1	-17	-5	0.41	·
Cc1ccc(NC(=O)C(=O)NCCN2CCN(S(C)(=O)=O)CC2)cc1C	-14	-0.84	0	3	2	0.19	·
COC(=O)C1CCN(C(=O)COC(=O)c2n[nH]c3ccccc23)CC1	-2	-0.03	-12	-12	-4	-0.064	0.077
O=C(COc1ccc2ccccc2c1)NNC(=O)c1ccc([N+](=O)[O-])cc1	-3	-2.8	-15	-16	-4	·	·
Cc1c(N2C(=O)c3cccc4cccc(c34)C2=O)cnn1C	-4	-0.67	2	·	-6	·	·
COC(=O)c1ccc(-c2sc3nc(N4CCOCC4)c4c(c3c2N)CCCC4)o1	·	-0.074	9	62*	-1	-4.3*	0.058*
CN(C)c1ccc(/C=C(\C#N)C(=O)c2ccccc2)cc1	-14	-0.69	52*	·	-11	·	0.066*
Cc1ccc(C(=O)NC(=S)Nc2ccc(CN3CCCCC3)cc2)c(C)c1	-8	1.8	-3	-4	-3	-0.25	·
O=C(NNC(=S)Nc1ccc(Br)cc1Cl)c1ccncc1	1	0.11	-12	-3	-1	6*	0.11*
CC(C)(C)c1ccc(C(=O)Nc2sc3c(c2C(=O)O)CCC3)cc1	1	0.67	-13	2	-4	0.23	0.074
O=C1c2ccccc2NC(c2ccc3c(c2)OCO3)N1O (stereo not drawn)	-3	1.9	-3	-3	-1	·	·
CCCSC(=S)c1c(C)[nH]n(-c2ccccc2)c1=O	1	·	-5	·	1	·	0.12*
O=C(Cn1cnc2ccccc21)NCc1ccccc1	-5	0.55	-1	-9	-7	·	·
Cn1c(=O)c2[nH]c(N=NNc3ccccc3F)nc2n(C)c1=O	0	0.034	-7	·	3	·	·
CCN(CC)C(=O)Cn1c(=O)c2ccccc2n2c(=S)sc(-c3cccc(C)c3)c12	5	i	-73	-3	0	·	0.049*
COc1ccc(C(=O)c2cc([N+](=O)[O-])ccc2N2CCOCC2)cc1	-2	-0.33	5	3	2	5.6*	0.091
C/C(=N\OC(=O)c1ccc(C)cc1)c1sc(C)nc1C	5	-0.049	-3	3	4	·	·
O=C(CCCn1cnc([N+](=O)[O-])n1)Nc1cccc2ccccc12	-4	0.39	-1	-5	-1	0.022	0.073
NC(=S)N/N=C1\CC(n2nnn(-c3cccc(Cl)c3)c2=S)C2COC1O2 (stereo not drawn)	-2	0.99	2	2	-5	-0.34	·
CCCOC(=O)c1cc(-c2ccc(C=O)o2)ccc1Cl	0	-0.51	-14	3	-3	·	0.1*
O=C(O)CNC(=O)/C(=C\c1cccc([N+](=O)[O-])c1)NC(=O)c1ccco1	1	-0.014	9	·	2	·	·
C=CCNC(=O)CN1C(=O)C2C3c4ccccc4C(c4ccccc43)C2C1=O (stereo not drawn)	-2	0.33	8	-4	-8	0.61	·
SMILES	14-3-3 Bad inh	Cl transport mod	p47phox inh	WT yeast gro inh	RBBP9 inh	ROMK primary	ROMK retest
Cn1c(CCc2ccccc2)n[nH]c1=S	-16	·	-11	0	-4	·	·
CCOC(=O)N/N=C/c1c(F)c(F)c(F)c(F)c1F	11	0.025	-2	-10	0	1.5*	0.088
C/C(=N\NC(=O)C(=O)Nc1c(C)n(C)n(-c2ccccc2)c1=O)c1ccncc1	-5	0.74	-1	·	-4	0.022	·
CC(=O)c1sc(-c2ccccc2)cc1NS(=O)(=O)c1ccccc1	4	1.6	-2	·	-12	·	·
O=C(c1ccc(Br)s1)N1CCN(C/C=C/c2ccccc2)CC1	-2	-1.6	-14	23	-2	-1.6	·
CCOc1cc(Br)c(C=O)cc1OCC	1	-0.93	2	1	4	2.9*	0.1*
O=C(NCc1nc(-c2ccc(C(F)(F)F)cc2)no1)Nc1cc(Cl)cc(Cl)c1	0	0.7	-16	·	-9	0.099	·
CC(C)(C)n1nnnc1CN1CCN2CCCC2C1 (stereo not drawn)	47	-0.68	-6	-13	-11	·	·
CCOC(=O)C1C(c2cccc([N+](=O)[O-])c2)C2C(=O)NN=C2CC1(C)O (stereo not drawn)	-13	0.49	-3	-12	7	0.9	·
CCN1CCN(c2c(/C=C3\SC(=S)N(Cc4ccco4)C3=O)c(C)c(C#N)c(=O)n2C)CC1	29	-0.37	-155	·	-6	·	0.048*
COc1cc2c3c(c1)C(C)CC(C)(C)N3C(=O)C2=O (stereo not drawn)	-20	·	-7	-5	1	3.4*	0.095
Cc1cc(F)ccc1N1CCC(N2CCN(CCC(C)C)C(CCO)C2)CC1 (stereo not drawn)	0	-0.094	-3	20	-6	-2.8*	0.058*
CCCCCCOC(=O)C[N+](C)(C)CCOC1CC2CCC1(C)C2(C)C (stereo not drawn)	0	·	-4	57	2	·	0.045*
CCC(C)(C)NC(=O)Cc1ccc(Cl)cc1	-7	-0.16	6	9	-4	1.3	·
COC(=O)CSC1=C(C#N)C(c2ccc(C)o2)CC(=O)N1 (stereo not drawn)	-4	0.84	3	9	-4	2.7*	0.077
Cc1ccc(C(=O)Nc2scc(-c3ccccc3)c2C(=O)O)o1	-2	-0.79	-13	-3	-7	0.067	·
CCCC1=Nc2cc(C(=O)NCCCOC(C)C)ccc2Sc2ccccc21	15	0.019	-20	-2	-4	1.9	·
N#CCC(=O)N/N=C/c1ccc(OCC(=O)Nc2ccc(F)cc2)cc1	-9	0.18	-11	-6	-19	0.16	·
COc1cccc(C2=NNC(=NCc3ccccc3)SC2)c1	-5	-0.12	-7	6	-12	0.088	·
Cc1nn(-c2nnc(NC3CCCCC3)nn2)c(C)c1Br	17	-1.8	2	10	-3	0.59	·
CC(C(=O)NC1CCCc2ccccc21)N1CCN(Cc2ccc3c(c2)OCO3)CC1 (stereo not drawn)	-9	0.22	-3	5	-9	-3*	0.058*

Screening data from PubChem.
